Experimental data as given in ChEMBL document CHEMBL4177600, “Identification of novel PI3K inhibitors through a scaffold hopping strategy” (Bioorg Med Chem Lett, 2017).
Values after ≈ are worked out from the molar mass of the structure shown.

Tests used:
[1] = biological target: CDK8/Cyclin C (Homo sapiens) (UniProt P49336+P24863); experiment: Inhibition of recombinant human N-terminal GST/HIS6-tagged CDK8 (M1 to Y463 residues)/human N-terminal His6-tagged Cyclin C (M1 to S283 residues) expressed in Sf9 insect cells at 1 uM using RBER-IRStide as substrate by fliter binding assay relative to control
How it was run: (§1)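 Kinase panel of 24 enzymes, each tested at 1 µM; percent inhibition reported as the average of two independent data points.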

[2] = biological target: Fibroblast growth factor receptor 1 (Homo sapiens) (UniProt P11362); experiment: Inhibition of recombinant human N-terminal GST/His6-tagged FGFR1 (G400 to R820 residues) expressed in Sf9 insect cells at 1 uM using poly(Glu,Tyr)4:1 as substrate by filter binding method relative to control; how it was run: as §1
Sequence of Fibroblast growth factor receptor 1 (Homo sapiens) (P11362 22-822 limits assumed): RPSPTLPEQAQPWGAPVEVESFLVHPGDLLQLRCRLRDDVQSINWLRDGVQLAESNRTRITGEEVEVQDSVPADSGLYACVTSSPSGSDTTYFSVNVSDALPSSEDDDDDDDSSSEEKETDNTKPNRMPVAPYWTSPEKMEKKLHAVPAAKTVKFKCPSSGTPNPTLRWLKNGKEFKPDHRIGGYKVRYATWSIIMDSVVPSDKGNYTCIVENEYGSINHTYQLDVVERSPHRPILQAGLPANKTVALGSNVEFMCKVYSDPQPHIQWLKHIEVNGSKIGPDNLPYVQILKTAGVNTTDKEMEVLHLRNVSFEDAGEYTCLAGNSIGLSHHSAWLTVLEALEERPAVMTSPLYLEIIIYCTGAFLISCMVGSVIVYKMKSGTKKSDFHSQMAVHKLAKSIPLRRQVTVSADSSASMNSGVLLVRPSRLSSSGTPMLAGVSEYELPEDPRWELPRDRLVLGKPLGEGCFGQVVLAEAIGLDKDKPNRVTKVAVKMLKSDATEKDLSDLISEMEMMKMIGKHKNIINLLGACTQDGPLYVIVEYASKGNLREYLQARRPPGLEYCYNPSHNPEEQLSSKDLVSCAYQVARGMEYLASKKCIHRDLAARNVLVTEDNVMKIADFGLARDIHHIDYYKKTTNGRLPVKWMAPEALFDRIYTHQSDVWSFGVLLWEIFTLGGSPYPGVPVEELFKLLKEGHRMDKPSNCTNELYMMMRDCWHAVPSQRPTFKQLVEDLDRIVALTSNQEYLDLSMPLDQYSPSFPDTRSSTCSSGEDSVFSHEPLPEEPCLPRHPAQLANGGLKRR

[3] = biological target: Hepatocyte growth factor receptor (Homo sapiens) (UniProt P08581); experiment: Inhibition of recombinant human N-terminal GST/His6-tagged MET (K956 to S1390 residues) expressed in Sf9 insect cells at 1 uM using TRK-C-derived peptide as substrate by filter binding method relative to control
Sequence of Hepatocyte growth factor receptor (Homo sapiens) (P08581 whole entry, the tested form may be a part): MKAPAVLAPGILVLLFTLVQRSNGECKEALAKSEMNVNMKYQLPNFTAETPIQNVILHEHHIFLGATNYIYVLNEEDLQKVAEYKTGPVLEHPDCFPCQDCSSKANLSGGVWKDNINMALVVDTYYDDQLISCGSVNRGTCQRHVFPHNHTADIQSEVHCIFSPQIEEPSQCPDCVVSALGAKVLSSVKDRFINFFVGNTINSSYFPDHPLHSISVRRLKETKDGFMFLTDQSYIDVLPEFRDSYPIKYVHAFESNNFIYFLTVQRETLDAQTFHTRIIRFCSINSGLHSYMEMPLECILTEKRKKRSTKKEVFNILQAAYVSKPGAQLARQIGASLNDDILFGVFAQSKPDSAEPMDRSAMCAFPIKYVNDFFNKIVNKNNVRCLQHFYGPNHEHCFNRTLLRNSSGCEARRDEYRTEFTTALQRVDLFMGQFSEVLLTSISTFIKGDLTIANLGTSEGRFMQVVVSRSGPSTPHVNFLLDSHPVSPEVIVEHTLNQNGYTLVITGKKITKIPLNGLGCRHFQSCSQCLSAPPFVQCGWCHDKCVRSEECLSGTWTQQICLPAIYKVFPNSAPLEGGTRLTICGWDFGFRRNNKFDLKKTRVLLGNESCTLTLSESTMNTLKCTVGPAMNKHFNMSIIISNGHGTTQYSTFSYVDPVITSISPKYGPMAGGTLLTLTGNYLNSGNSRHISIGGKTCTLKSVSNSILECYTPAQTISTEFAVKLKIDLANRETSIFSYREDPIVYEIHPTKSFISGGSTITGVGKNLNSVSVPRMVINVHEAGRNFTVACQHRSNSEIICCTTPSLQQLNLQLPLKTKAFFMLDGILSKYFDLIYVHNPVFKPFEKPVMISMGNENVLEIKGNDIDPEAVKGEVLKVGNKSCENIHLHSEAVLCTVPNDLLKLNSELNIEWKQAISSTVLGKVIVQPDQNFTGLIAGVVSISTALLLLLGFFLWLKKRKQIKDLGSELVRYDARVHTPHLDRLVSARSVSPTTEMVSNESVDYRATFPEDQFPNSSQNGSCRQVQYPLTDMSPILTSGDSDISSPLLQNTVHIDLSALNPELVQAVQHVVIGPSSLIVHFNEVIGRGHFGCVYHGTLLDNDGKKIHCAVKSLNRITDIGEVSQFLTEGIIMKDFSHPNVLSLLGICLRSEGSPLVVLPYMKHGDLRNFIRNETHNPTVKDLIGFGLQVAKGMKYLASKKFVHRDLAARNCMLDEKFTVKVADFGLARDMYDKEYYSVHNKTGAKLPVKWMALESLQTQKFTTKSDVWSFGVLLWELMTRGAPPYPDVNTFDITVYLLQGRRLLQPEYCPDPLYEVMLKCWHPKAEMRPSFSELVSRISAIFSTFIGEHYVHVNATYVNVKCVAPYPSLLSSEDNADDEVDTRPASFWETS
How it was run: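 Single-point screen at 1 µM in a 24-kinase panel run externally; each value is the average of two independent data points. The detailed assay conditions are given only on the provider's site.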

[4] = biological target: T1, Serine/threonine-protein kinase Sgk1 (Homo sapiens) (UniProt O00141); experiment: Inhibition of recombinant human N-terminal GST-tagged SGK1 (M1 to L431 residues) expressed in baculovirus infected Sf9 cells at 1 uM using GSK3-derived peptide as substrate by filter binding method relative to control; how it was run: as §1
T1 sequence (whole entry): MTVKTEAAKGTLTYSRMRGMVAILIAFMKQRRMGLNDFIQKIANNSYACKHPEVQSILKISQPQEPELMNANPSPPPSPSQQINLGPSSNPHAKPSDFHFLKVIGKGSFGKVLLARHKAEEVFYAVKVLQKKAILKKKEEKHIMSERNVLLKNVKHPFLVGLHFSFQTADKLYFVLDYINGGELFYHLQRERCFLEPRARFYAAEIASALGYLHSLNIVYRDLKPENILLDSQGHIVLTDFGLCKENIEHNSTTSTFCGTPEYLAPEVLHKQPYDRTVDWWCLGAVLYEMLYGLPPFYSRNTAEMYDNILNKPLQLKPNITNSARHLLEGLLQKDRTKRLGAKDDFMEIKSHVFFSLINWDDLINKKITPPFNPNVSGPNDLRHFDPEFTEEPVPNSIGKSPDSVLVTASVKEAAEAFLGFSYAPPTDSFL

[5] = biological target: Proto-oncogene tyrosine-protein kinase Src (Homo sapiens) (UniProt P12931); experiment: Inhibition of human SRC at 1 uM using poly(Glu,Tyr)4:1 as substrate by filter binding method relative to control; how it was run: as §1
Sequence of Proto-oncogene tyrosine-protein kinase Src (Homo sapiens) (P12931 2-536 limits assumed): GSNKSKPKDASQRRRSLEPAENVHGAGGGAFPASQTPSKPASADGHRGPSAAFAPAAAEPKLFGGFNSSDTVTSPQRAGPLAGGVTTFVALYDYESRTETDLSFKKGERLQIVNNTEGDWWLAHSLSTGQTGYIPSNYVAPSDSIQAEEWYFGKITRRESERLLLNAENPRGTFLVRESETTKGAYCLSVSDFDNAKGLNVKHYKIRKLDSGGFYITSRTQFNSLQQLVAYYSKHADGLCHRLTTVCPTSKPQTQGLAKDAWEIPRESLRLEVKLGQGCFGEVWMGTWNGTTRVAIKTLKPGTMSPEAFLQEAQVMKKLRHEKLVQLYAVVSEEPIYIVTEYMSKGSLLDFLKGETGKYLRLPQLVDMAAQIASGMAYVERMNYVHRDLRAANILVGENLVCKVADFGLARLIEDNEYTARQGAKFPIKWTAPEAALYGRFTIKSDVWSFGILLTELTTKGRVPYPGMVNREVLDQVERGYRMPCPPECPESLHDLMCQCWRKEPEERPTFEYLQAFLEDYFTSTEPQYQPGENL

[6] = biological target: RAC-beta serine/threonine-protein kinase (Homo sapiens) (UniProt P31751); experiment: Inhibition of human AKT2 at 1 uM by filter binding assay relative to control; how it was run: as §1
Sequence of RAC-beta serine/threonine-protein kinase (Homo sapiens) (P31751 whole entry): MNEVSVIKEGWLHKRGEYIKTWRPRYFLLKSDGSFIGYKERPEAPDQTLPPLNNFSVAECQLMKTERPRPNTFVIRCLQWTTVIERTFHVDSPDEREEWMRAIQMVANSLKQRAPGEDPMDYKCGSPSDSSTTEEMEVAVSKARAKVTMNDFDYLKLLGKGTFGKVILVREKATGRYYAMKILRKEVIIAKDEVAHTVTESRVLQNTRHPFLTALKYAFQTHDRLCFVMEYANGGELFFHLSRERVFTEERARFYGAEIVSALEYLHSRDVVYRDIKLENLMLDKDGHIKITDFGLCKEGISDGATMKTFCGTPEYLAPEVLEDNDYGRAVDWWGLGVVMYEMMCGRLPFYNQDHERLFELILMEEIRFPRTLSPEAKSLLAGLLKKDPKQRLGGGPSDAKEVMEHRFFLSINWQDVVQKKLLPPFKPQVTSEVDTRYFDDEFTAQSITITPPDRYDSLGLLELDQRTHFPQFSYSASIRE

[7] = Stability in mouse liver microsomes assessed as parent compound remaining at 0.5 uM after 30 mins by LC-MS/MS analysis; type: ADME, microsome; conditions: read-out: Stability
How it was run: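 Single time-point stability assay: 0.5 µM compound, 0.5 mg/ml human or mouse liver microsomes in 0.1 M potassium phosphate pH 7.4, with NADPH-regenerating system, 30 min at 37 °C with shaking. Reaction quenched with acetonitrile/0.1% formic acid and centrifuged; supernatant analysed by LC-MS/MS. Reported as percent remaining; duplicates.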

[8] = Kinetic solubility of the compound in phosphate buffered saline at pH 7.4 at 1 to 2 mg measured after 24 hrs by HPLC analysis; type: physicochemical; conditions: read-out: Kinetic_solubility
How it was run: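 Solid compound (1–2 mg) in 1 mL PBS, pH 7.4, inverted in test tubes for 24 h. Samples centrifuged, supernatant analysed by HPLC with diode-array detection, with peak area compared to a standard of known concentration. LC-MS/MS used when UV signal was too low or the chromophore poor. Reported in µM.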

[9] = Half-life in BALB-C mouse at 5 mg/kg, iv by LC-MS/MS analysis; type: ADME, organism-based; conditions: in vivo
How it was run: (§2)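 BALB-C mice dosed IV (10% NMP/50% PEG300/40% saline) or PO (10% NMP/90% PEG300). Plasma sampled at 6 (IV) or 8 (PO) time points; compound measured by LC/MS/MS. Parameters from bicompartmental model fit; each value is the mean of 3 independent samples.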

[10] = Clearance in BALB-C mouse at 5 mg/kg, iv by LC-MS/MS analysis; type: ADME, organism-based; conditions: in vivo
How it was run: (§3)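 Mice (BALB-C) given IV dose in 10% NMP/50% PEG300/40% saline; plasma sampled at 6 times, levels by LC/MS/MS.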

[11] = Volume of distribution in BALB-C mouse at 5 mg/kg, iv by LC-MS/MS analysis; type: ADME, organism-based; conditions: in vivo
How it was run: (§4)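 BALB-C mice dosed IV in 10% NMP/50% PEG300/40% saline or PO in 10% NMP/90% PEG300. Plasma sampled at 6 (IV) or 8 (PO) time points and quantified by LC/MS/MS. Parameters come from a bicompartmental model fit; values are means of 3 independent samples. Plasma levels were compared with AKT-P EC50 from U2OS cells converted to ng/ml.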

[12] = AUC (infinity) in BALB-C mouse at 5 mg/kg, iv by LC-MS/MS analysis; type: ADME, organism-based; parameters: dose 5 mg/kg, time infinity, route intravenous; conditions: in vivo; how it was run: as §2
[13] = Cmax in BALB-C mouse at 10 mg/kg, po by LC-MS/MS analysis; type: ADME, organism-based; parameters: dose 10 mg/kg, route oral; conditions: in vivo; how it was run: as §2
[14] = AUC (infinity) in BALB-C mouse at 10 mg/kg, po by LC-MS/MS analysis; type: ADME, organism-based; parameters: dose 10 mg/kg, time infinity, route oral; conditions: in vivo; how it was run: as §2
[15] = tested on: Mus musculus; experiment: Clearance in BALB-C mouse at 5 mg/kg, iv by LC-MS/MS analysis relative to hepatic blood flow; type: ADME, organism-based; conditions: in vivo
[16] = biological target: Serine/threonine-protein kinase mTOR (Homo sapiens, UniProt P42345); experiment: Inhibition of recombinant human GST-tagged mTOR catalytic domain (1360 to 2549 residues) expressed in baculovirus expression system by AlexaFluor647-labeled kinase tracer 314 based LanthaScreen assay
[17] = tested on: Mus musculus; experiment: Time at which plasma concentration stays above cellular EC50 for inhibition of AKT phosphorylation in BALB-C mouse at 5 mg/kg, po measured up to 24 hrs by LC-MS/MS analysis; type: organism-based; conditions: in vivo; how it was run: as §4
[18] = Half-life in BALB-C mouse at 3 mg/kg, iv by LC-MS/MS analysis; type: ADME, organism-based; conditions: in vivo; how it was run: as §2
[19] = Clearance in BALB-C mouse at 3 mg/kg, iv by LC-MS/MS analysis; type: ADME, organism-based; conditions: in vivo; how it was run: as §3
[20] = Volume of distribution in BALB-C mouse at 3 mg/kg, iv by LC-MS/MS analysis; type: ADME, organism-based; conditions: in vivo; how it was run: as §4
[21] = tested on: Mus musculus; experiment: Clearance in BALB-C mouse at 3 mg/kg, iv by LC-MS/MS analysis relative to hepatic blood flow; type: ADME, organism-based; conditions: in vivo
[22] = tested on: Mus musculus; experiment: Time at which plasma concentration stays above cellular EC50 for inhibition of AKT phosphorylation in BALB-C mouse at 9 mg/kg, po measured up to 8 hrs by LC-MS/MS analysis; conditions: in vivo

Row | SMILES | inhibition [1] | inhibition [2] | inhibition [3] | inhibition [4] | inhibition [5] | inhibition [6] | remaining at 0.5 h, 0.5 µM [7] | solubility kinetic at 24 h [8] | half-life [9] | clearance [10] | Vd [11] | AUC(0-inf) [12] | CL [15] | IC50 [16] | also measured
1 | CS(=O)(=O)N1CCN(Cc2cn3nc(-c4cnc(N)nc4)nc(N4CCOCC4)c3n2)CC1 | < 25% | < 25% | < 25% | < 25% | < 25% | < 25% | 100% | 10 µM (≈ 4.75 µg/mL) |  |  |  |  |  |  | 
2 | CS(=O)(=O)N1CCN(Cc2nc3c(N4CCOCC4)nc(-c4cnc(N)nc4)cn3n2)CC1 | < 25% | < 25% | < 25% | < 25% | < 25% | < 25% | 100% | 100 µM (≈ 47.5 µg/mL) | 15.6 min | 35.5 mL/min/kg | 2 L/kg | 2660 ng·h/mL | < 50% |  | Cmax [13]: 674 ng/mL; AUC(0-inf) [14]: 4690 ng·h/mL
3 | CS(=O)(=O)N1CCN(Cc2nc3c(N4CCOCC4)nc(-c4cnc(N)nc4)c(Cl)n3n2)CC1 | < 25% | < 25% | < 25% | < 25% | < 25% | < 25% | 96% | 100 µM (≈ 50.9 µg/mL) | 109 min | 10.8 mL/min/kg | 1.61 L/kg | 7730 ng·h/mL | < 50% | 8.17 µM | Time [17]: > 12 h
4 | CS(=O)(=O)N1CCN(Cc2cc3c(N4CCOCC4)nc(-c4cnc(N)nc4)cn3n2)CC1 | < 25% | < 25% | < 25% | < 25% | < 25% | < 25% | 100% | 10 µM (≈ 4.74 µg/mL) |  |  |  |  |  | 1.7 µM | half-life [18]: 30.6 min; clearance [19]: 10.8 mL/min/kg; Vd [20]: 0.6 L/kg; CL [21]: < 50%; Time [22]: > 8 h
